# Published values of several laboratories.
# Compare with care: the assays were run in different laboratories.
# Target: Serine/threonine-protein kinase PRP4 homolog (PRPF4B, Homo sapiens, UniProt Q13523)
Structure (SMILES),observed,method,tested at,remaining binding
CN1CCN(c2cnc3c(C4CCN(C(=O)c5ccc(OC(F)(F)F)cc5N)CC4)ncnc3c2)CC1,cell-free assay,competition with immobilised ligand,1 µM,100%
O=C(NCCCN1CCOCC1)c1ccc(Nc2nccc(-c3cc4ccccc4s3)n2)cc1,binding,competition with immobilised ligand,1 µM,6.8%
CN(C)c1nccc(-c2cnn3ncccc23)n1,binding,,1 µM,86%
COc1cnc(Nc2cccc(S(N)(=O)=O)c2)nc1N1CCN(c2ccccc2)CC1,binding,competition with immobilised ligand,1 µM,90%
c1cnn2ncc(-c3ccnc(N4CCC45COC5)n3)c2c1,binding,,1 µM,84%
O=C(NCCCC1CCCCC1)c1ccc(CNC(=O)c2cnn(-c3ccccc3)c2C(F)(F)F)cc1,cell-free assay,competition with immobilised ligand,0.1 µM,100%
Cc1nn(C)cc1-c1nc2c(N3CCN(Cc4ccc(Cl)cc4)CC3)c(Cl)cnc2[nH]1,binding,competition with immobilised ligand,1 µM,100%
FC(F)(F)Oc1cccc(-c2cnc3ccc(-c4ccncc4)nn23)c1,cell-free assay,competition with immobilised ligand,5 µM,71%
COc1ccnn2ncc(-c3ccnc(N(C)C)n3)c12,binding,,1 µM,69%
CNC(=O)[C@@H]1CC[C@@H](n2c(-c3ccc4cnccc4c3)nc3ccc(C(=O)NCc4cccc(C(N)=O)c4)cc32)C1,binding,competition with immobilised ligand,1 µM,100%
CN(C)c1ncc(F)c(-c2cnn3ncccc23)n1,binding,,1 µM,100%
FC(F)(F)c1ccc2c(c1)nc(-c1cccnc1)n2C1CC1,cell-free assay,competition with immobilised ligand,1 µM,98%
C[C@@H]1CCN(c2nccc(-c3cnn4ncccc34)n2)C1,binding,,1 µM,64%
O=C(NCCCN1CCOCC1)c1ccc(Nc2ncc(Cl)c(-c3ccc(Cl)s3)n2)cc1,binding,competition with immobilised ligand,1 µM,22%
Cc1noc([C@H]2C[C@@H](c3ccc(C(F)(F)F)cc3)CN(C(=O)N3CCS(=O)(=O)C3)C2)n1,cell-free assay,competition with immobilised ligand,1 µM,72%
c1cncc(-c2cccc(Nc3nccc(NC4CCCCC4)n3)c2)c1,binding,competition with immobilised ligand,10 µM,100%
O=C(NCc1ncc(C(F)(F)F)cc1Cl)c1ccc2c(c1)C1(CCS(=O)(=O)CC1)[C@@H](C1CC1)N2S(=O)(=O)c1ccc(F)cc1,cell-free assay,competition with immobilised ligand,1 µM,84%
N[C@H]1CCN(c2nccc(-c3cnn4ncccc34)n2)C1,binding,,1 µM,82%
CC(=O)N1CCC(c2ccc(C(=O)NC(=N)N)cc2C(F)(F)F)CC1,cell-free assay,competition with immobilised ligand,1 µM,78%
O=C(NCC1CCOCC1)c1n[nH]cc1NC(=O)c1c(F)cccc1F,binding,competition with immobilised ligand,1 µM,100%
CS(=O)(=O)N1CCCC(NC(=O)[C@H](CCC2CCCCC2)NC(=O)c2ccc(CNc3ncnc4c3nnn4-c3ccccc3)cc2)C1 (stereo partly shown),cell-free assay,competition with immobilised ligand,0.1 µM,60%
Cc1cnc(Nc2ccc(C(=O)N3CCC(N4CCCC4)CC3)cc2)nc1-c1cc2ccccc2s1,binding,competition with immobilised ligand,1 µM,5.2%
